Measurements taken from ChEMBL document CHEMBL4699416, “Allocolchicinoids bearing a Michael acceptor fragment for possible irreversible binding of tubulin” (RSC Med Chem, 2020).
The source made the active and inactive calls. No cut-off for these calls is given here.

How the values were obtained:
BXPC-3 = test: Cytotoxicity against human BxPC-3 cells assessed as inhibition of cell growth incubated for 72 hrs by MTT assay; assay type: functional, cell-based; conditions: BXPC-3, 72 h
How it was run: (§1)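 Cells in DMEM with 10% FCS, seeded 24 h before assay at 3 × 10^5 cells per mL and incubated overnight. DMSO stocks (20 mM) diluted to 20 μM–0.1 nM and added to cells for 72 h, with untreated controls. MTT added for the last 6 h, formazan dissolved in DMSO, OD read at 540 nm.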

HEK293 = test: Cytotoxicity against human HEK293 cells assessed as inhibition of cell growth incubated for 72 hrs by MTT assay; assay type: functional, cell-based; conditions: HEK293, 72 h; how it was run: as §1
COLO357 [1] = test: Cytotoxicity against human COLO-357 cells assessed as inhibition of cell growth incubated for 72 hrs by MTT assay; assay type: functional, cell-based; conditions: COLO357, 72 h; how it was run: as §1
HaCaT = test: Cytotoxicity against human HaCaT cells assessed as inhibition of cell growth incubated for 72 hrs by MTT assay; assay type: functional, cell-based; how it was run: as §1
COLO357 [2] = test: Induction of apoptosis in human COLO357 cells at 5 uM incubated for 72 hrs by propidium iodide staining based flow cytometry analysis (reference value: 0.3 %); assay type: functional
COLO357 [3] = test: Induction of cell cycle arrest in human COLO357 cells assessed as G1 phase at 5 uM incubated for 72 hrs by propidium iodide staining based flow cytometry analysis (reference value: 91.1 %); assay type: functional
COLO357 [4] = test: Induction of mitotic arrest in human COLO357 cells assessed as disruption of mitotic spindle arrangement at 5 uM incubated for 72 hrs by immunofluorescence based confocal microscopic analysis; assay type: functional, cell-based
How it was run: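 COLO-357 cells (10^5 per coverslip) grown overnight, then exposed to 5 μM in complete medium for 72 h. Fixed in 1% paraformaldehyde and permeabilized with 0.1% Triton X100 in PBS. Stained with anti-β-tubulin antibody and AlexaFluor555 anti-mouse IgG, nuclei with Hoechst 33342, then imaged by confocal microscopy.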

[5] = Toxicity in iv dosed C57BL/6 mouse assessed as lethal dose measured after 40 to 48 hrs; assay type: organism-based; conditions: in vivo, time 40-48 hrs; for LD50: C57BL/6, mouse; for LD100: mouse
How it was run: (§2)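 Acute toxicity in C57BL/6 mice, 6–8 weeks old, 10 per group. Each mouse got one intravenous dose of 4, 7, 10 or 13 mg kg–1. The dose range was set in preliminary experiments. Signs of toxicity (ruffled fur, poor mobility, lower body temperature) and lethality were recorded at 24 h and 48 h after injection. Survivors at 48 h were followed for 1 week. LD50 and LD100 were derived.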

COLO357 [6] = test: Induction of cell cycle arrest in human COLO357 cells assessed as G2/M phase at 5 uM incubated for 72 hrs by propidium iodide staining based flow cytometry analysis (reference value: 7.2 %); assay type: functional
[7] = Inhibition of lamb brain tubulin polymerization assessed as reduction in microtubule formation incubated for 40 mins by spectrophotometric analysis; assay type: tissue-based, Ovis aries
[8] = Induction of cell cycle arrest in […] L929 cells assessed as G1 phase at 5 uM incubated for 72 hrs by propidium iodide staining based flow cytometry analysis (reference value: 91 %); assay type: functional
[9] = Toxicity in iv dosed C57BL/6 mouse assessed as lethal dose measured after 24 hrs; assay type: organism-based; conditions: in vivo; how it was run: as §2
[10] = Induction of apoptosis in […] L929 cells at 5 uM incubated for 72 hrs by propidium iodide staining based flow cytometry analysis (reference value: 1.2 %); assay type: functional
[11] = Induction of cell cycle arrest in […] L929 cells assessed as G2/M phase at 5 uM incubated for 72 hrs by propidium iodide staining based flow cytometry analysis (reference value: 8 %); assay type: functional

SMILES | IC50 (BXPC-3) [µM] | IC50 (HEK293) [µM] | IC50 (COLO357 [1]) [µM] | IC50 (HaCaT) [µM] | other results
COC(=O)c1ccc2c(c1)[C@@H](NC(=O)COC(=O)CC(C)SC[C@@H](NC(C)=O)C(=O)OC)CCc1cc(OC)c(OC)c(OC)c1-2 (mixture of isomers) | 0.016 | 0.016 | 0.08 | 0.016 | –
C/C=C/C(=O)OCC(=O)N[C@H]1CCc2cc(OC)c(OC)c(OC)c2-c2ccc(C(=O)OC)cc21 | 0.016 | 0.003 | 0.016 | 0.003 | Activity (COLO357 [2]): 9.3%; Activity (COLO357 [3]): 32%; Activity (COLO357 [4]): Active; LD50 [5]: 6.5 mg/kg; LD100 [5]: 9.8 mg/kg; Activity (COLO357 [6]): 60%
COC(=O)c1ccc2c(c1)[C@@H](NC(=O)COC(=O)/C=C/C(F)(F)F)CCc1cc(OC)c(OC)c(OC)c1-2 | 0.016 | 0.016 | 0.016 | 0.016 | –
COC(=O)c1ccc2c(c1)[C@@H](NC(=O)COC(=O)C=C(C)C)CCc1cc(OC)c(OC)c(OC)c1-2 | 0.003 | 0.016 | 0.016 | 0.003 | –
C=CC(=O)NCC(=O)N[C@H]1CCc2cc(OC)c(OC)c(OC)c2-c2ccc(C(=O)OC)cc21 | 0.08 | 0.4 | 0.4 | 0.08 | –
C=CC(=O)OCC(=O)N[C@H]1CCc2cc(OC)c(OC)c(OC)c2-c2ccc(C(=O)OC)cc21 | 0.016 | 0.016 | 0.016 | 0.016 | –
COC(=O)c1ccc2c(c1)[C@@H](NC(=O)CNC(=O)/C=C/C(F)(F)F)CCc1cc(OC)c(OC)c(OC)c1-2 | 0.016 | 0.08 | 0.08 | 0.016 | –
C/C=C/C=C/C(=O)OCC(=O)N[C@H]1CCc2cc(OC)c(OC)c(OC)c2-c2cc3cc(COC(C)=O)oc3cc21 | 0.016 | 0.003 | 0.016 | 0.0006 | –
C/C=C/C=C/C(=O)OCC(=O)N[C@H]1CCc2cc(OC)c(OC)c(OC)c2-c2ccc(C(=O)OC)cc21 | 0.003 | 0.003 | 0.003 | 0.0006 | IC50 [7]: 6.78 µM; Activity [8]: 40%; Activity (COLO357 [4]): Active; LD50 at 24 h ([9]; C57BL/6, mouse): 6.1 mg/kg; LD100 ([9]; mouse, 24 h): 8.4 mg/kg; Activity [10]: 5.6%; Activity [11]: 61%
C/C=C/C=C/C(=O)NCC(=O)N[C@H]1CCc2cc(OC)c(OC)c(OC)c2-c2cc3cc(CO)oc3cc21 | 0.4 | 0.4 | 0.4 | 0.4 | –
COc1cc2c(c(OC)c1OC)-c1ccc(OC)c(=O)cc1[C@@H](NC(C)=O)CC2 [COLCHICINE] | 0.016 | 0.016 | 0.016 | 0.003 | Activity (COLO357 [2]): 10%; Activity [8]: 30%; Activity (COLO357 [3]): 33%; Activity (COLO357 [4]): Active; LD50 [5]: 8.5 mg/kg; LD100 [5]: 10.9 mg/kg; Activity [10]: 3%; Activity (COLO357 [6]): 61%; Activity [11]: 74%
C/C=C/C=C/C(=O)NCC(=O)N[C@H]1CCc2cc(OC)c(OC)c(OC)c2-c2ccc(C(=O)OC)cc21 | 0.003 | 0.016 | 0.016 | 0.003 | –
COC(=O)c1ccc2c(c1)[C@@H](NC(=O)CNC(=O)C=C(C)C)CCc1cc(OC)c(OC)c(OC)c1-2 | 0.016 | 0.016 | 0.08 | 0.016 | –
C/C=C/C(=O)NCC(=O)N[C@H]1CCc2cc(OC)c(OC)c(OC)c2-c2ccc(C(=O)OC)cc21 | 0.08 | 0.08 | 0.08 | 0.08 | –
